Data from ChEMBL document CHEMBL4177684, “Design, synthesis, and biological evaluation of hydantoin bridged analogues of combretastatin A-4 as potential anticancer agents” (Bioorg Med Chem, 2017).
Activity calls are given as the source filed them. The rule behind the calls is not given here.

Columns and labels:
[1] = tested on: A2780; experiment: Antiproliferative activity against human A2780 cells by MTT assay; format: functional, cell-based
In short: (§1)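 Growth inhibition rate calculated per compound. IC₅₀ derived by curve fitting.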

[2] = tested on: HeLa; experiment: Antiproliferative activity against human HeLa cells by MTT assay; format: functional, cell-based; in short: as §1
[3] = tested on: HCT-116; experiment: Antiproliferative activity against human HCT116 cells by MTT assay; format: functional, cell-based; in short: as §1
[4] = tested on: MDA-MB-231; experiment: Antiproliferative activity against human MDA-MB-231 cells by MTT assay; format: functional, cell-based; in short: as §1
[5] = tested on: A2780; experiment: Antitumor activity against human A2780 cells xenografted in Balb/c nude mouse assessed as tumor growth inhibition at 20 mg/kg, ip administered every other day relative to control; format: functional; settings: read-out: TGI
[6] = tested on: HeLa; experiment: Induction of apoptosis in human HeLa cells assessed as increase in p53 protein levels after 24 hrs Western blot analysis
[7] = tested on: Mus musculus; experiment: Toxicity in Balb/c nude mouse xenografted with human A2780 cells assessed as body weight at 20 mg/kg, ip measured immediately after first dose (reference value: 21.74 +/- 0.63 g); format: organism-based; settings: in vivo
[8] = tested on: HeLa; experiment: Induction of apoptosis in human HeLa cells assessed as necrotic cells at 2 uM after 72 hrs by Annexin V-FITC/propidium iodide staining-based flow cytometric analysis (reference value: 0.5%); format: functional
[9] = (§2) Inhibition of pig brain tubulin polymerization measured every 1 min for 20 mins by spectrophotometric analysis; parameters: species or system Sus scrofa
[10] = species on record: Sus scrofa; experiment: as §2
[11] = tested on: HeLa; experiment: Induction of apoptosis in human HeLa cells assessed as viable cells at 2 uM after 72 hrs by Annexin V-FITC/propidium iodide staining-based flow cytometric analysis (reference value: 87.6%); format: functional; settings: read-out: Activity
[12] = tested on: HeLa; experiment: Cell cycle arrest in human HeLa cells assessed as accumulation of cells at G2/M phase after 24 hrs by propidium iodide staining-based flow cytometric analysis; format: functional
In short: (§3)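 HeLa cells treated with compound or DMSO, washed in PBS and fixed in 75% ethanol at -20 °C overnight. Stained with propidium iodide containing 0.1% RNase for 15 min in the dark at room temperature. DNA content read by flow cytometry to give cell-cycle phase distribution.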

[13] = tested on: HeLa; experiment: Induction of apoptosis in human HeLa cells assessed as necrotic cells at 0.5 uM after 72 hrs by Annexin V-FITC/propidium iodide staining-based flow cytometric analysis (reference value: 0.5%); format: functional
[14] = tested on: HeLa; experiment: Induction of apoptosis in human HeLa cells assessed as early apoptotic cells at 1 uM after 72 hrs by Annexin V-FITC/propidium iodide staining-based flow cytometric analysis (reference value: […]); format: functional
[15] = tested on: HUVEC; experiment: Antiangiogenic activity against HUVEC assessed as capillary like tube formation at 1 uM after 12 hrs by matrigel-based microscopic analysis; format: functional, cell-based; settings: Homo sapiens
In short: (§4)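 Matrigel pre-set in wells for 2 h at 37 °C, 5% CO₂. HUVECs (10⁴ per well) seeded in medium with compound or DMSO. Incubated 6-12 h, then capillary-like tube networks photographed under a microscope.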

[16] = tested on: MDA-MB-231; experiment: Inhibition of colony formation of human MDA-MB-231 cells at 800 nM incubated for 48 hrs followed by subsequent incubation for 7 to 10 days in fresh medium by gentian violet staining-based colony formation assay; format: functional, cell-based
In short: (§5)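 MDA-MB-231 or A2780 cells seeded at 1000 per well and grown 48 h at 37 °C, 5% CO₂. Then exposed to compound or DMSO for 48 h, medium replaced, and grown a further 7-10 days. Colonies fixed with methanol for 20 min and stained with gentian violet for 30 min. Three independent runs.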

[17] = tested on: MDA-MB-231; experiment: Inhibition of colony formation of human MDA-MB-231 cells incubated for 48 hrs followed by subsequent incubation for 7 to 10 days in fresh medium by gentian violet staining-based colony formation assay; format: functional, cell-based; in short: as §5
[18] = tested on: HeLa; experiment: Induction of apoptosis in human HeLa cells assessed as late apoptotic cells at 1 uM after 72 hrs by Annexin V-FITC/propidium iodide staining-based flow cytometric analysis (reference value: 3.3%); format: functional
[19] = tested on: HeLa; experiment: Induction of apoptosis in human HeLa cells after 72 hrs by Annexin V-FITC/propidium iodide staining-based flow cytometric analysis; format: functional, cell-based
[20] = tested on: HeLa; experiment: Induction of apoptosis in human HeLa cells assessed as increase in cleaved PARP1 protein levels after 24 hrs Western blot analysis
[21] = tested on: HeLa; experiment: Cell cycle arrest in human HeLa cells assessed as accumulation of cells at G2/M phase at 2 uM after 12 hrs by propidium iodide staining-based flow cytometric analysis (reference value: 17.6%); format: functional; in short: as §3
[22] = tested on: HeLa; experiment: Induction of cell cycle arrest in human HeLa cells assessed as increase in cyclin B1 expression levels at 1.25 to 20 uM after 24 hrs by Western blot analysis; format: functional, cell-based
In short: (§6)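 HeLa cells treated with compound or DMSO for 24 h and lysed; protein quantified by BCA. Run on 8-12% SDS-PAGE and blotted to PVDF. Blocked in 5% BSA/TBST for 1.5 h, primary antibody overnight at 4 °C, secondary 2 h at room temperature. Chemiluminescent detection.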

[23] = tested on: HUVEC; experiment: Antiangiogenic activity against HUVEC assessed as capillary like tube formation at 2 uM after 6 to 12 hrs by matrigel-based microscopic analysis; format: functional, cell-based; settings: Homo sapiens; in short: as §4
[24] = tested on: A2780; experiment: Inhibition of colony formation of human A2780 cells incubated for 48 hrs followed by subsequent incubation for 7 to 10 days in fresh medium by gentian violet staining-based colony formation assay; format: functional, cell-based; in short: as §5
[25] = tested on: HeLa; experiment: Induction of apoptosis in human HeLa cells assessed as late apoptotic cells at 0.5 uM after 72 hrs by Annexin V-FITC/propidium iodide staining-based flow cytometric analysis (reference value: 3.3%); format: functional
[26] = tested on: HeLa; experiment: Induction of apoptosis in human HeLa cells assessed as viable cells at 0.5 uM after 72 hrs by Annexin V-FITC/propidium iodide staining-based flow cytometric analysis (reference value: 87.6%); format: functional; settings: read-out: Activity
[27] = tested on: HeLa; experiment: Induction of cell cycle arrest in human HeLa cells assessed as increase in phosphorylated histone H3 levels at 1.25 to 20 uM after 24 hrs by Western blot analysis; format: functional, cell-based; in short: as §6
[28] = tested on: HeLa; experiment: Induction of apoptosis in human HeLa cells assessed as early apoptotic cells at 2 uM after 72 hrs by Annexin V-FITC/propidium iodide staining-based flow cytometric analysis (reference value: […]); format: functional
[29] = tested on: HeLa; experiment: Induction of apoptosis in human HeLa cells assessed as viable cells at 1 uM after 72 hrs by Annexin V-FITC/propidium iodide staining-based flow cytometric analysis (reference value: 87.6%); format: functional; settings: read-out: Activity
[30] = tested on: Mus musculus; experiment: Toxicity in Balb/c nude mouse xenografted with human A2780 cells assessed as body weight at 20 mg/kg, ip administered every other day measured at end of study (reference value: 22.35 +/- 0.74 g); format: organism-based; settings: in vivo
[31] = Cytotoxicity against HOSEC at 10 to 50 uM by MTT assay relative to control; settings: human
[32] = tested on: HeLa; experiment: Induction of apoptosis in human HeLa cells assessed as late apoptotic cells at 2 uM after 72 hrs by Annexin V-FITC/propidium iodide staining-based flow cytometric analysis (reference value: 3.3%); format: functional
[33] = tested on: HeLa; experiment: Induction of apoptosis in human HeLa cells assessed as early apoptotic cells at 0.5 uM after 72 hrs by Annexin V-FITC/propidium iodide staining-based flow cytometric analysis (reference value: […]); format: functional
[34] = tested on: HeLa; experiment: Induction of apoptosis in human HeLa cells assessed as necrotic cells at 1 uM after 72 hrs by Annexin V-FITC/propidium iodide staining-based flow cytometric analysis (reference value: 0.5%); format: functional

COc1ccc(N2C(=O)N(CCO)C(=O)C2c2cc(OC)c(OC)c(OC)c2)cc1N (configuration not stated)
IC50 [1]: 6.62 µM | IC50 [2]: 3.6 µM

COc1ccc(N2C(=O)NC(=O)C2c2cc(OC)c(OC)c(OC)c2)cn1 (configuration not stated)
IC50 [1]: > 50 µM | IC50 [2]: > 50 µM

COc1cc(C2C(=O)NC(=O)N2c2ccc3[nH]ccc3c2)cc(OC)c1OC (configuration not stated)
IC50 [1]: 8.41 µM | IC50 [2]: > 50 µM

COc1cc(C2C(=O)N(C)C(=O)N2c2ccc(C)c(N)c2)cc(OC)c1OC (configuration not stated)
IC50 [1]: 0.679 µM | IC50 [3]: 0.681 µM | IC50 [4]: 1.19 µM | IC50 [2]: 0.631 µM

COc1ccc(N2C(=S)NC(=O)C2c2cc(OC)c(OC)c(OC)c2)cc1 (configuration not stated)
IC50 [1]: > 50 µM | IC50 [2]: > 50 µM

COc1cc(C2C(=O)NC(=O)N2c2cccc(O)c2)cc(OC)c1OC (configuration not stated)
IC50 [1]: > 50 µM | IC50 [2]: > 50 µM

COc1cc(C2C(=O)NC(=O)N2c2ccccc2)cc(OC)c1OC (configuration not stated)
IC50 [1]: > 50 µM | IC50 [2]: > 50 µM

COc1cc(C2C(=O)N(C)C(=O)N2c2ccc(C)c(C)c2)cc(OC)c1OC (configuration not stated)
IC50 [1]: 0.533 µM | IC50 [3]: 0.307 µM | IC50 [4]: 0.493 µM | IC50 [2]: 0.363 µM

COc1ccc(C2C(=O)NC(=O)N2c2cc(OC)c(OC)c(OC)c2)cc1 (configuration not stated)
IC50 [1]: > 50 µM | IC50 [2]: > 50 µM

CCN1C(=O)C(c2cc(OC)c(OC)c(OC)c2)N(c2ccc(OC)c(N)c2)C1=O (configuration not stated)
IC50 [1]: 1.91 µM | IC50 [2]: 3.31 µM

COc1ccc(N2C(=O)NC(=O)C2c2cc(OC)c(OC)c(OC)c2)cc1O (configuration not stated)
IC50 [1]: 0.815 µM | IC50 [3]: 0.945 µM | IC50 [4]: 0.768 µM | IC50 [2]: 0.665 µM

COc1ccc(N2C(=O)NC(=O)C2c2cc(OC)c(OC)c(OC)c2)cc1OS(=O)(=O)F (configuration not stated)
IC50 [1]: 4.52 µM | IC50 [2]: 6.76 µM

COc1cc(C2C(=O)NC(=O)N2c2ccc3c(ccn3S(=O)(=O)c3ccc(C)cc3)c2)cc(OC)c1OC (configuration not stated)
IC50 [1]: > 50 µM | IC50 [2]: > 50 µM

COc1ccc(N2C(=O)NC(=O)C2c2cc(OC)c(OC)c(OC)c2)cc1[N+](=O)[O-] (configuration not stated)
IC50 [1]: 9.71 µM | IC50 [2]: 4.74 µM

COc1ccc(N2C(=O)N(C)C(=O)C2c2cc(OC)c(OC)c(OC)c2)cc1O (configuration not stated)
IC50 [1]: 0.353 µM | IC50 [3]: 0.386 µM | IC50 [4]: 0.301 µM | IC50 [2]: 0.429 µM

COc1ccc(N2C(=O)N(C)C(=O)C2c2cc(OC)c(OC)c(OC)c2)cc1N (configuration not stated)
inhibition in vivo at 20 mg/kg [5]: 46.9% | Activity [6]: Dose-dependent effect | IC50 [1]: 0.186 µM | Activity [7]: 21.62 g | Activity [8]: 2.2% | IC50 [9]: 16.2 µM | inhibition [10]: Dose-dependent effect | viability at 2 µM [11]: 27.3% | IC50 [3]: 0.265 µM | Activity [12]: Dose-dependent effect | Activity [13]: 0.8% | Activity [14]: 47.8% | Activity [15]: Active | inhibition [16]: Active | inhibition [17]: Dose-dependent effect | Activity [18]: 8.7% | Activity [19]: Dose-dependent effect | Activity [20]: Dose-dependent effect | Activity [21]: 91.4% | Activity [22]: Active | Activity [23]: Active | inhibition [24]: Dose-dependent effect | Activity [25]: 6.1% | viability at 0.5 µM [26]: 67.8% | Activity [27]: Active | Activity [28]: 53% | viability at 1 µM [29]: 43.2% | Activity [30]: 22.05 g | Activity [31]: ≤ 33% | Activity [32]: 17.5% | Activity [33]: 25.3% | IC50 [4]: 0.279 µM | IC50 [2]: 0.251 µM | Activity [34]: 0.3%
